Blank lines part the entries; values can stand above or below the compound they belong to.
Tests used:
[1] = molecular target: T1, Histone-lysine N-methyltransferase, H3 lysine-79 specific (Homo sapiens, UniProt Q8TEK3); experiment: Inhibition of DOT1L (2 to 416 residues) (unknown origin) using biotinylated nucleosomes as substrate preincubated for 30 mins followed by substrate addition in presence of [3H-Me]SAM by scintillation proximity assay
[2] = Half life in Sprague-Dawley rat at 1 mg/kg, iv administered as bolus dose by LC-MS/MS analysis; assay type: ADME, organism-based; settings: in vivo
In short: (§1)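 Male Sprague Dawley rats received a single intravenous bolus at 1 mg/kg. Total blood concentrations were followed over time. Clearance, volume of distribution, half-life and AUC0-inf were derived from the blood profile.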

[3] = Clearance in Sprague-Dawley rat at 1 mg/kg, iv administered as bolus dose measured up to 48 hrs by LC-MS/MS analysis; assay type: ADME, organism-based; settings: in vivo; in short: as §1
[4] = Drug level in Sprague-Dawley rat blood at 15 mg/kg, po administered via gastric intubation up to 24 hrs by LC-MS/MS analysis; assay type: ADME, organism-based; settings: in vivo
In short: (§2)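 Oral dosing was given to male Sprague Dawley rats as a suspension at 15 mg/kg. Total blood concentrations were sampled over time to give Cmax, Tmax and AUC0-inf. Oral bioavailability was calculated at this dose.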

[5] = Oral bioavailability in Sprague-Dawley rat at 15 mg/kg administered via gastric intubation measured up to 48 hrs by LC-MS/MS analysis; assay type: ADME, organism-based; settings: in vivo; in short: as §2
[6] = test system: MV4-11; experiment: Antiproliferative activity against human MV4-11 cells harboring MLL-AF4 treated for 6 hrs measured after 8 days by Celltiter-Glo reagent based assay; assay type: functional, cell-based
[7] = AUC (0 to infinity) in Sprague-Dawley rat at 15 mg/kg, po administered via gastric intubation by LC-MS/MS analysis; assay type: ADME, organism-based; set-up: dose 15 mg/kg, route oral, time infinity; settings: in vivo; in short: as §2
[8] = AUC (0 to infinity) in Sprague-Dawley rat at 1 mg/kg, iv administered as bolus dose by LC-MS/MS analysis; assay type: ADME, organism-based; set-up: dose 1 mg/kg, route intravenous, time infinity; settings: in vivo; in short: as §1
[9] = Volume of distribution in Sprague-Dawley rat at 1 mg/kg, iv administered as bolus dose measured up to 48 hrs by LC-MS/MS analysis; assay type: ADME, organism-based; settings: in vivo; in short: as §1
[10] = Tmax in Sprague-Dawley rat at 15 mg/kg, po administered via gastric intubation by LC-MS/MS analysis; assay type: ADME, organism-based; settings: in vivo; in short: as §2
[11] = molecular target: T1, Histone-lysine N-methyltransferase, H3 lysine-79 specific; experiment: Inhibition of DOT1L in human MOLM13 cells assessed as suppression of HoxA9 gene after 72 hrs by luciferase reporter gene assay; assay type: cell-based
[12] = molecular target: T1, Histone-lysine N-methyltransferase, H3 lysine-79 specific; experiment: Inhibition of DOT1L in human HeLa cells assessed as reduction in H3K79me2 level after 72 hrs by ELISA; assay type: cell-based
[13] = Cmax in Sprague-Dawley rat at 15 mg/kg, po administered via gastric intubation measured up to 48 hrs by LC-MS/MS analysis; assay type: ADME, organism-based; set-up: dose 15 mg/kg, route oral; settings: in vivo; in short: as §2
[14] = Permeability of compound by HDM-PAMPA assay; assay type: ADME

T1 sequence (Q8TEK3 whole entry, the tested form may be a part): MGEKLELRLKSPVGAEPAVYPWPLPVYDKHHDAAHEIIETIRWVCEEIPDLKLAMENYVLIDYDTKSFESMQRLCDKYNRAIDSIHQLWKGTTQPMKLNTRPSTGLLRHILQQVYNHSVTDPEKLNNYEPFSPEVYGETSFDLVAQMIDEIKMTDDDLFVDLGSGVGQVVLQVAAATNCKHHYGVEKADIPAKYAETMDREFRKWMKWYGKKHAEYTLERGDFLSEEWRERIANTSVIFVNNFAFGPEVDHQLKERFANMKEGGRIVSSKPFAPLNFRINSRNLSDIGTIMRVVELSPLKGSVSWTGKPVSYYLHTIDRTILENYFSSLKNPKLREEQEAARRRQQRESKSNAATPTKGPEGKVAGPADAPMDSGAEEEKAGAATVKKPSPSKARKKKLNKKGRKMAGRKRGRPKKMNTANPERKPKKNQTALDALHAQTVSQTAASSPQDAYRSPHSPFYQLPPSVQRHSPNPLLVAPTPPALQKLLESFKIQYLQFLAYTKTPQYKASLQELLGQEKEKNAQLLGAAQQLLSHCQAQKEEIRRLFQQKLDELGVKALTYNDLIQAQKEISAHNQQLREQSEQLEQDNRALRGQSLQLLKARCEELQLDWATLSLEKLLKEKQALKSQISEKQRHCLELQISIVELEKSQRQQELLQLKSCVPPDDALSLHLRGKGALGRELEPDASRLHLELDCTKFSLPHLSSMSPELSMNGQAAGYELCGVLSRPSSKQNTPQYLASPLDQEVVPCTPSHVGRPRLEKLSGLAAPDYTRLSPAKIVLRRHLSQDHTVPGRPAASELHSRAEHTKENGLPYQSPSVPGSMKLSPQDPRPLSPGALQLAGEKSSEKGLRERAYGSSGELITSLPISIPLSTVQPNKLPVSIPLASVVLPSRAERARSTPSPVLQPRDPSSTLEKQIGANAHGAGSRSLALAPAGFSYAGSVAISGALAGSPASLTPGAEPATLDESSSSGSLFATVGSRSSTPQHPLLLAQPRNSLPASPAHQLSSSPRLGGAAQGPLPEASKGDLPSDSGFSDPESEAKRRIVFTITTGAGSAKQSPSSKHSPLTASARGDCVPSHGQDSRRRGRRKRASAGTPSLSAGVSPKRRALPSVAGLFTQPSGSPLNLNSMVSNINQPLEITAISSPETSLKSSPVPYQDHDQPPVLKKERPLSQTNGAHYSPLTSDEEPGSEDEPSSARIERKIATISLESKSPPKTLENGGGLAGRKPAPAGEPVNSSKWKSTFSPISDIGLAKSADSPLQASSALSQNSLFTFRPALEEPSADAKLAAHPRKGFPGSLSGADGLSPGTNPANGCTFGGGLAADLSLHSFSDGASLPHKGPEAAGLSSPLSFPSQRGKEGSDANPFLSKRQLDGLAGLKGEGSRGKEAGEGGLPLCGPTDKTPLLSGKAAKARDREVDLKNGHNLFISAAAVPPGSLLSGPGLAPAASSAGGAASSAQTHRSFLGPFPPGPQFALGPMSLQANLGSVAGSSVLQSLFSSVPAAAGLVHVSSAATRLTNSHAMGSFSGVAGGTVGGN

IC50 [1]: 1.4 nM
Ki [1]: 0.36 nM
half-life [2]: 1.7 h
clearance [3]: 84 mL/min/kg
Drug uptake [4]: Active
bioavailability [5]: 40%
IC50 [6]: 85 nM
AUC(0-inf) [7]: 2.37 µM·h
AUC(0-inf) [8]: 0.396 µM·h
Vd [9]: 10 L/kg
Tmax [10]: 3.5 h
IC50 [11]: 384 nM
IC50 [12]: 23 nM
Cmax [13]: 225 nM
permeability [14]: Permeable
SMILES: CNc1ccnc(Nc2ccc3sc(Cl)c(-c4cc(-c5c(C)ncn(C)c5=O)cnc4Cl)c3c2)n1

IC50 [1]: 4100 nM
SMILES: Cc1cc2ccc(NC3=NC(=O)CN3)cc2n1-c1cccnc1Cl

IC50 [1]: 1100 nM
SMILES: Cc1cc2ccc(Nc3nc(=O)cc[nH]3)cc2n1-c1cccnc1Cl

IC50 [1]: 10 nM
SMILES: CNc1ccnc(Nc2ccc3cc(C)n(-c4cc(-c5c(C)ccn(C)c5=O)cnc4Cl)c3c2)n1

IC50 [1]: 28000 nM
SMILES: Cc1cc2ccc(Nc3cccnn3)cc2n1-c1cccnc1Cl

IC50 [1]: 280 nM
SMILES: CNc1ccnc(Nc2ccc3cc(C)n(-c4cccnc4Cl)c3c2)n1

IC50 [1]: 4300 nM
SMILES: Cc1cc2ccc(Nc3nccc(N)n3)cc2n1-c1cccnc1Cl

IC50 [1]: 150 nM
SMILES: CNc1ccnc(Nc2ccc3cc(C)n(-c4ccccc4Oc4ccccc4)c3c2)n1

IC50 [1]: 14000 nM
SMILES: O=C(Cn1nnc(COc2ccccc2Cl)n1)NNC(=O)Nc1ccc(Cl)cc1

IC50 [1]: 20 nM
permeability [14]: Impermeable
SMILES: O=C(Cn1nnnc1-c1ccccc1Cl)NNC(=O)Nc1ccc2ccn(-c3ccccc3Cl)c2c1

IC50 [1]: 4400 nM
SMILES: O=C(Cn1nnnc1COc1ccccc1Cl)NNC(=O)Nc1ccc(Cl)cc1

IC50 [1]: 0.4 nM
Ki [1]: 0.08 nM
IC50 [6]: 128 nM
IC50 [11]: 340 nM
IC50 [12]: 16 nM
SMILES: CNc1ccnc(Nc2ccc3cc(C)n(-c4ccccc4Oc4cnc5c(c4)ncn5C)c3c2)n1

IC50 [1]: 40000 nM
SMILES: CCNC(=O)Nc1ccc2ccn(-c3ccccc3Cl)c2c1
